We go through 36 sequences from the array DNA melting data of Ke et al. (doi:10.1101/2024.01.08.574731).

A short description of series [1]: melting temperature; fluorescence melt of hairpins on a sequencing array, two-state fit, raised by 9.35 °C to match UV melts. The conditions noted are these: sodium 0.088 M. The method, boiled down: (§1)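 Cy3 fluorescence of library hairpins on a sequenced MiSeq flow cell, with annealed Cy3 and quencher oligos, was imaged in 50 mM Na-HEPES pH 8.0, 25 mM NaCl in 2.5 °C steps up to 60 °C. Signals were normalised to pre-quench Cy3 and to control variants. Melting temperature and folding enthalpy came from bootstrapped two-state fits, inverse-variance combined over four replicates. Fitted temperatures were raised by 9.35 °C to match UV melts.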

Series [2] is described as follows: folding enthalpy; higher = less favourable; fluorescence melt of hairpins on a sequencing array, two-state fit. Particulars: sodium 0.088 M. Summed up: as §1

For the sequence GCCCGGACGAAAGTCGGC (((..(((....)))))), the Tm in series [1] was found to be 50.9 °C. Moreover, the folding enthalpy in series [2] is -14.5 kcal/mol.

For the sequence GCCCGGCGAAAGCAGAGC ((.(.((....)).).)), in series [1], the Tm is 47.4 °C. Further, the folding enthalpy in series [2] is -14.4 kcal/mol.

GCCCGGCGAAAGCGGCGC ((.(.((....)).).)): the Tm in series [1] came to 64.6 °C. The folding enthalpy in series [2] was -21.1 kcal/mol.

Consider GCCCGTGGAAACACAGGC (((.(((....))).))), for which the Tm in series [1] is 50.4 °C. The folding enthalpy in series [2] was -29.8 kcal/mol.

Regarding GCCCGTGGAAACGTGGGC ((((..(....)..)))), in series [1], the Tm amounted to 54.9 °C. In addition, the folding enthalpy in series [2] was -31.2 kcal/mol.

Take GCCCTAGAAATAGGGC ((((((....)))))): the Tm in series [1] worked out at 59.1 °C. The folding enthalpy in series [2] is -37.2 kcal/mol.

On to GCCCTAGGAAACTAGGAC (.(((((....))))).), for which the Tm in series [1] was found to be 37.7 °C. Moreover, in series [2], the folding enthalpy is -19.6 kcal/mol.

GCCCTCCCGAAAGGGGGC (((..(((....)))))): the Tm in series [1] was 58 °C. The folding enthalpy in series [2] was -16.1 kcal/mol.

In the case of GCCCTCGAAAGAGAAGGC ((((((....)))..))), the Tm in series [1] came out at 48.3 °C. Moreover, the folding enthalpy in series [2] was -22.2 kcal/mol.

As to GCCCTCGAAAGAGCAGGC ((((((....)))..))), the Tm in series [1] is 44.9 °C. The folding enthalpy in series [2] was -24.8 kcal/mol.

With GCCCTCGAAAGAGCCGGC ((((((....)))..))), the Tm in series [1] is 40.4 °C. Moreover, in series [2], the folding enthalpy was -18.4 kcal/mol.

For GCCCTCGAAAGAGTAGGC ((((((....)))..))), the Tm in series [1] stood at 49 °C. The folding enthalpy in series [2] was -29.5 kcal/mol.

Regarding GCCCTCGAAAGAGTTGGC ((((((....)))..))), in series [1], the Tm was 44 °C. For the same sequence, the folding enthalpy in series [2] is -23.2 kcal/mol.

As for GCCCTCGGAAACGGGGGC ((((.((....)).)))), the Tm in series [1] came out at 66.9 °C. Besides, in series [2], the folding enthalpy is -32.7 kcal/mol.

Take GCCCTGCGAAAGCAAAGC ((..(((....)))..)): the Tm in series [1] was 29.2 °C. Moreover, the folding enthalpy in series [2] was -6.64 kcal/mol.

As to GCCCTGCGAAAGCACAGC ((..(((....)))..)), the Tm in series [1] amounted to 27.4 °C. Moreover, the folding enthalpy in series [2] is -8.54 kcal/mol.

For the sequence GCCCTGCGAAAGCAGTGC ((.((((....)))).)), in series [1], the Tm turned out to be 58.5 °C. In series [2], the folding enthalpy is -17.3 kcal/mol.

On to GCCCTGCGAAAGCATGGC (((.(((....))).))), for which the Tm in series [1] is 56.3 °C. For the same sequence, in series [2], the folding enthalpy was -48.3 kcal/mol.

As to GCCCTGCGAAAGCGGAGC ((.(.((....)).).)), the Tm in series [1] was determined as 51.5 °C. For the same sequence, the folding enthalpy in series [2] was -15.5 kcal/mol.

As to GCCCTGCGAAAGCTCGGC (((..((....))..))), in series [1], the Tm is 46.9 °C. For the same sequence, the folding enthalpy in series [2] was -19.3 kcal/mol.

With GCCCTGCGAAAGCTGTGC ((.(.((....)).).)), the Tm in series [1] worked out at 38.9 °C. Further, in series [2], the folding enthalpy was -15.7 kcal/mol.

In the case of GCCCTGGCGAAAGCCGGC (((..(((....)))))), the Tm in series [1] came to 52 °C. In addition, the folding enthalpy in series [2] was -11.1 kcal/mol.

With GCCCTGGGAAACCGGGGC ((((.((....)).)))), in series [1], the Tm was determined as 66.2 °C. Further, the folding enthalpy in series [2] is -43.1 kcal/mol.

With GCCCTGTCGAAAGACGGC (((..(((....)))))), the Tm in series [1] was 44.5 °C. Moreover, the folding enthalpy in series [2] was -15.4 kcal/mol.

Consider GCCCTTCGAAAGAAGGC (((.(((....)))))), for which, in series [1], the Tm turned out to be 52.9 °C. The folding enthalpy in series [2] is -21.4 kcal/mol.

In the case of GCCGAACCGAAAGGTGGC (((..(((....)))))), the Tm in series [1] was 53.1 °C. Also, in series [2], the folding enthalpy is -26.4 kcal/mol.

Regarding GCCGAACGAAAGTTGGGC (((.(((....))).))), in series [1], the Tm worked out at 58.5 °C. The folding enthalpy in series [2] was -38.8 kcal/mol.

With GCCGAAGGAAACTCCGGC ((((.((....)).)))), in series [1], the Tm was 48.3 °C. Besides, in series [2], the folding enthalpy was -28 kcal/mol.

In the case of GCCGAAGGAAACTTCAGC ((.((((....)))).)), in series [1], the Tm came out at 32.9 °C. Also, in series [2], the folding enthalpy is -11.7 kcal/mol.

Turning to GCCGACACGAAAGTGGGC (((..(((....)))))), in series [1], the Tm was found to be 53.1 °C. Besides, the folding enthalpy in series [2] is -24.5 kcal/mol.

Turning to GCCGACGAAAGTCAGGGC ((((((....)))..))), the Tm in series [1] was 55.1 °C. Also, the folding enthalpy in series [2] was -36.8 kcal/mol.

For the sequence GCCGACGAAAGTCCCGGC ((((((....)))..))), in series [1], the Tm came out at 49.6 °C. The folding enthalpy in series [2] is -20.9 kcal/mol.

Consider GCCGACGAAAGTCTAGGC ((((((....)))..))), for which the Tm in series [1] amounted to 52.7 °C. In series [2], the folding enthalpy was -34.1 kcal/mol.

Take GCCGAGCGAAAGCACAGC ((.(.((....)).).)): in series [1], the Tm amounted to 40.1 °C. Also, the folding enthalpy in series [2] was -15.1 kcal/mol.

With GCCGAGCGAAAGCGCAGC ((.(.((....)).).)), the Tm in series [1] is 49.4 °C. Also, the folding enthalpy in series [2] is -14.4 kcal/mol.

On to GCCGAGCGAAAGCGTGGC (((..((....))..))), for which the Tm in series [1] came to 68.3 °C. The folding enthalpy in series [2] is -25.4 kcal/mol.
